In ChEMBL document CHEMBL1799920, “Total synthesis and pharmacological characterization of solomonsterol A, a potent marine pregnane-X-receptor agonist endowed with anti-inflammatory activity” (J Med Chem, 2011):
Active and inactive are the calls of the source.

Legend:
Mus musculus [1] = experiment: Antiinflammatory activity against trinitrobenzenesulfonic acid-induced colitis in human PXR expressing transgenic C57/BL6 mouse assessed as increase in IL-10 protein level in colon at 10 mg/kg, po qd after 5 days by ELISA; assay type: functional, organism-based; design: dose 10 mg/kg; conditions: C57Bl/6
Method in brief: (§1)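 TNFα and IL-10 were measured by ELISA in colon homogenates (T-PER lysis, 10,000g for 15 min at 4 °C) from TNBS-colitic hPXR mice. Mice were dosed orally at 10 mg/kg once daily in DMSO/1% methylcellulose, starting 3 days before intrarectal TNBS (0.5 mg/mouse). Values were normalized to protein; mean ± SE, 6–7 mice/group.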

Mus musculus [2] = experiment: Antiinflammatory activity against trinitrobenzenesulfonic acid-induced colitis in human PXR expressing transgenic C57/BL6 mouse assessed as induction of CYP3A11 mRNA expression in colon at 10 mg/kg, po qd after 5 days by quantitative RT-PCR; assay type: functional, organism-based; design: dose 10 mg/kg; conditions: C57Bl/6
Method in brief: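 Cyp3A11 mRNA in colon of TNBS-colitic hPXR mice was measured by SYBR Green qPCR (50 ng template, 0.2 μM primers). Cycling was 95 °C for 2 min, then 40 cycles of 95/55/72 °C, with each reaction run in triplicate. Expression was calculated by ΔΔCT against GAPDH relative to untreated control. Mean ± SE, 5 mice/group.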

THP-1 = experiment: Inhibition of NF-kappaB p65 DNA binding activity in LPS-stimulated human THP1 cells at 10 uM after 3 hrs by electrophoretic mobility shift assay; assay type: cell-based
Method in brief: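 THP-1 cells were pretreated with compound (10 μM) or vehicle for 3 h, then LPS 1 μg/mL was added for 20 h. Nuclear extracts were incubated with biotinylated NF-κB probe for 20 min at room temperature, run on a 6% native gel and detected by chemiluminescence. Specificity was checked by cold-probe competition and p65 antibody supershift. Three independent experiments.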

Mus musculus [3] = experiment: Antiinflammatory activity against trinitrobenzenesulfonic acid-induced colitis in human PXR expressing transgenic C57/BL6 mouse assessed as decrease in occurrence of diarrhea at 10 mg/kg, po qd administered 3 days before TNBS challenge measured after 7 days; assay type: functional, organism-based; design: dose 10 mg/kg; conditions: C57Bl/6
Method in brief: (§2)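 Clinical read-outs in hPXR mice with TNBS colitis (0.5 mg/mouse intrarectally in 50% ethanol after a 16 h fast). Oral dosing at 10 mg/kg once daily (DMSO diluted in 1% methylcellulose) started 3 days before TNBS. Diarrhea was scored and body weight recorded, weight expressed as delta percentage versus the day before TNBS; sacrifice was 4 days after TNBS. n = 6–7.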

Mus musculus [4] = experiment: Antiinflammatory activity against trinitrobenzenesulfonic acid-induced colitis in human PXR expressing transgenic C57/BL6 mouse assessed as decrease in weight loss at 10 mg/kg, po qd administered 3 days before TNBS challenge measured after 7 days; assay type: functional, organism-based; design: dose 10 mg/kg; conditions: C57Bl/6; method in brief: as §2
Mus musculus [5] = experiment: Antiinflammatory activity against trinitrobenzenesulfonic acid-induced colitis in human PXR expressing transgenic C57/BL6 mouse assessed as decrease in presence of indurations in colon at 10 mg/kg, po qd administered 3 days before TNBS challenge measured after 7 days; assay type: functional, organism-based; design: dose 10 mg/kg; conditions: C57Bl/6
Method in brief: (§3)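 hPXR male mice were fasted 16 h and given TNBS intrarectally (0.5 mg/mouse in 50% ethanol). Oral 10 mg/kg once daily (DMSO stock diluted in 1% methylcellulose) began 3 days before TNBS; vehicle controls received 1% methylcellulose. Four days after TNBS, colon macroscopic appearance was graded blind for induration, edema, thickness and mucosal hemorrhage. n = 6–7.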

Mus musculus [6] = experiment: Antiinflammatory activity against trinitrobenzenesulfonic acid-induced colitis in human PXR expressing transgenic C57/BL6 mouse assessed as decrease in edema of colon at 10 mg/kg, po qd administered 3 days before TNBS challenge measured after 7 days; assay type: functional, organism-based; design: dose 10 mg/kg; conditions: C57Bl/6; method in brief: as §3
Mus musculus [7] = experiment: Antiinflammatory activity against trinitrobenzenesulfonic acid-induced colitis in human PXR expressing transgenic C57/BL6 mouse assessed as decrease in thickness of colon at 10 mg/kg, po qd administered 3 days before TNBS challenge measured after 7 days; assay type: functional, organism-based; design: dose 10 mg/kg; conditions: C57Bl/6; method in brief: as §3
Mus musculus [8] = experiment: Antiinflammatory activity against trinitrobenzenesulfonic acid-induced colitis in human PXR expressing transgenic C57/BL6 mouse assessed as decrease in evidence of mucosal hemorrhage damage at 10 mg/kg, po qd administered 3 days before TNBS challenge measured after 7 days; assay type: functional, organism-based; design: dose 10 mg/kg; conditions: C57Bl/6; method in brief: as §3
Mus musculus [9] = experiment: Antiinflammatory activity against trinitrobenzenesulfonic acid-induced colitis in human PXR expressing transgenic C57/BL6 mouse assessed as decrease in microscopic colon damage at 10 mg/kg, po qd administered 3 days before TNBS challenge measured after 7 days; assay type: functional, organism-based; design: dose 10 mg/kg; conditions: C57Bl/6
Method in brief: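 Microscopic colon damage in the prophylactic TNBS model in hPXR mice: oral 10 mg/kg daily, in DMSO/1% methylcellulose, from 3 days before intrarectal TNBS (0.5 mg/mouse in 50% ethanol). Colons were collected at day 4 post-TNBS, formalin-fixed, paraffin-embedded and H&E-stained, then graded blind on a 0–4 scale (leukocyte infiltration, vascular density, wall thickening, goblet cell loss). n = 6–7.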

Mus musculus [10] = experiment: Antiinflammatory activity against trinitrobenzenesulfonic acid-induced colitis in human PXR expressing transgenic C57/BL6 mouse assessed as decrease in cellular infiltrate in colon at 10 mg/kg, po qd administered 3 days before TNBS challenge measured after 7 days; assay type: functional, organism-based; design: dose 10 mg/kg; conditions: C57Bl/6
Method in brief: (§4)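 TNBS colitis in male hPXR mice (human PXR on mouse PXR-null background). After a 16 h fast and light ketamine/xylazine i.p. anesthesia, mice received TNBS 0.5 mg/mouse in 50% ethanol intrarectally by catheter. Dosing was 10 mg/kg orally once daily, dissolved in DMSO and diluted in 1% methylcellulose, starting 3 days before TNBS. Colons were taken 4 days after TNBS and stained with H&E. n = 6–7.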

Mus musculus [11] = experiment: (§5) Antiinflammatory activity against trinitrobenzenesulfonic acid-induced colitis in human PXR expressing transgenic C57/BL6 mouse assessed as decrease in appearance of submucosal edema in colon at 10 mg/kg, po qd administered 3 days before TNBS challenge measured after 7 days by haematoxylin/eosin staining; assay type: functional, organism-based; design: dose 10 mg/kg; conditions: C57Bl/6; method in brief: as §4
Mus musculus [12] = experiment: as §5, with “epithelial erosions” for “submucosal edema”; assay type: functional, organism-based; design: dose 10 mg/kg; conditions: C57Bl/6; method in brief: as §4
Mus musculus [13] = experiment: Antiinflammatory activity against trinitrobenzenesulfonic acid-induced colitis in human PXR expressing transgenic C57/BL6 mouse assessed as decrease in colonic myeloperoxidase activity at 10 mg/kg, po qd after 5 days using trimethylbenzidine as substrate by spectrophotometry; assay type: functional, organism-based; design: dose 10 mg/kg; conditions: C57Bl/6
Method in brief: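 Colon myeloperoxidase from TNBS-colitic hPXR mice given oral 10 mg/kg daily. Colon was lysed in T-PER and minced, then centrifuged at 10,000g for 15 min at 4 °C. After two freeze/thaw cycles, MPO in the homogenate was measured spectrophotometrically with TMB substrate and normalized to protein. Mean ± SE, 6–7 mice/group.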

Mus musculus [14] = experiment: Antiinflammatory activity against trinitrobenzenesulfonic acid-induced colitis in human PXR expressing transgenic C57/BL6 mouse assessed as decrease in TNF-alpha protein level in colon at 10 mg/kg, po qd after 5 days by ELISA; assay type: functional, organism-based; design: dose 10 mg/kg; conditions: C57Bl/6; method in brief: as §1
Mus musculus [15] = experiment: Antiinflammatory activity against trinitrobenzenesulfonic acid-induced colitis in human PXR expressing transgenic C57/BL6 mouse assessed as decrease in INF-gamma protein level in colon at 10 mg/kg, po qd after 5 days; assay type: functional, organism-based; design: dose 10 mg/kg; conditions: C57Bl/6
Mus musculus [16] = experiment: Antiinflammatory activity against trinitrobenzenesulfonic acid-induced colitis in human PXR expressing transgenic C57/BL6 mouse assessed as decrease in IL-12p70 protein level in colon at 10 mg/kg, po qd after 5 days; assay type: functional, organism-based; design: dose 10 mg/kg; conditions: C57Bl/6
Mus musculus [17] = experiment: Antiinflammatory activity against trinitrobenzenesulfonic acid-induced colitis in human PXR expressing transgenic C57/BL6 mouse assessed as decrease in MIP-1alpha protein level in colon at 10 mg/kg, po qd after 5 days; assay type: functional, organism-based; design: dose 10 mg/kg; conditions: C57Bl/6
[18] = target: T1, Nuclear receptor subfamily 1 group I member 2 (Homo sapiens, UniProt O75469); experiment: Transactivation of human PXR expressed in HepG2 cells after 18 hrs by luciferase reporter gene assay; assay type: cell-based
T1 sequence (O75469 whole entry): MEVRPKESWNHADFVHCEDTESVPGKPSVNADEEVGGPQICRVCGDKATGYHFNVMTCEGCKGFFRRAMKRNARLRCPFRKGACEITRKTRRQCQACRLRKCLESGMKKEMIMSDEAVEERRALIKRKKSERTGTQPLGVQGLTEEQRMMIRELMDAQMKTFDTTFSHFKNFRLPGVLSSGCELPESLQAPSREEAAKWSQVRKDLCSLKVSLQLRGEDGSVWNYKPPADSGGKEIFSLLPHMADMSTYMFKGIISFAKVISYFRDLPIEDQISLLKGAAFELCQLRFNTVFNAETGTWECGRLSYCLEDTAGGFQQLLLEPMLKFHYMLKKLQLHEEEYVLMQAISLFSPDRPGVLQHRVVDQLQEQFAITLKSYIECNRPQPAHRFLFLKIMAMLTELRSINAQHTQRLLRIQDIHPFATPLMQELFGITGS
Method in brief: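 HepG2 cells were transiently transfected with pSG5-PXR, pSG5-RXR, pCMV-βgal and a CYP3A4-promoter luciferase reporter. 48 h after transfection, cells were stimulated for 18 h at 0.1, 1 and 10 μM. Luciferase was normalised to β-galactosidase; n = 4. Relative EC50 from n = 3.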

Mus musculus [19] = experiment: Antiinflammatory activity against trinitrobenzenesulfonic acid-induced colitis in human PXR expressing transgenic C57/BL6 mouse assessed as increase in TGF-beta1 protein level in colon at 10 mg/kg, po qd after 5 days; conditions: C57Bl/6

CO[C@H]1/C=C/O[C@@]2(C)Oc3c(C)c(O)c4c(O)c(c5c(nc6cc(C)ccn65)c4c3C2=O)NC(=O)/C(C)=C\C=C\[C@H](C)[C@H](O)[C@@H](C)[C@@H](O)[C@@H](C)[C@H](OC(C)=O)[C@@H]1C [RIFAXIMIN]
active: Activity (Mus musculus [1]) | Activity (Mus musculus [2]) | Activity (THP-1) | Activity (Mus musculus [3]) | Activity (Mus musculus [4]) | Activity (Mus musculus [5]) | Activity (Mus musculus [6]) | Activity (Mus musculus [7]) | Activity (Mus musculus [8]) | Activity (Mus musculus [9]) | Activity (Mus musculus [10]) | Activity (Mus musculus [11]) | Activity (Mus musculus [12]) | Activity (Mus musculus [13]) | Activity (Mus musculus [14]) | Activity (Mus musculus [15]) | Activity (Mus musculus [16]) | Activity (Mus musculus [17]) | Activity (Mus musculus [19])
2.2 µM: EC50 [18]
